For one data set, the system named is MCF-7. In words: Antiproliferation assay. The data set is classed as cell-based. Particulars: Homo sapiens, MCF7, 24 h, read-out: IC50 = mean ± SD, MCF-7. The essentials:
(§1)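 Cell lines were grown at 37 °C under 5% CO2 in their own media: A549 in DMEM/F12, H446 in RPMI 1640, and HeLa, MCF-7, L02 and BEAS-2B in high-glucose DMEM with L-glutamine, with 10% FBS and penicillin/streptomycin. Cells were seeded in 96-well plates and exposed to test compounds or reference agents at 37 °C for 24 h. CCK-8 was added for 2 h and absorbance read at 450 nm.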

The subject of a further data set is Hela. The experiment in a line: Antiproliferation assay. The format is cell-based. Particulars: Homo sapiens, 24 h, read-out: IC50 = mean ± SD, Hela. Put shortly: as §1
The subject of a further data set is A549. In words: Antiproliferation assay. The data set is classed as cell-based. Particulars: Homo sapiens, A549, 24 h, read-out: IC50 = mean ± SD, A549. The essentials:
as §1

The subject of another data set is H446. The experiment in a line: Antiproliferation assay. Particulars: Homo sapiens, NCI-H446, 24 h, read-out: IC50 = mean ± SD, H446. The format is cell-based. The essentials: as §1
The subject of a further data set is BEAS-2B. In words: Antiproliferation assay. Particulars: Homo sapiens, 24 h, read-out: IC50 = mean ± SD, BEAS-2B. The format is cell-based. Put shortly: as §1
A further data set deals with L02. In words: Antiproliferation assay. The format is cell-based. Particulars: Homo sapiens, L02, 24 h, read-out: IC50 = mean ± SD, L02. The essentials:
as §1

For data set [1], the system named is interphase microtubules of A549 cells (tubulin). In words: Confocal microscopy / western blot of tubulin depolymerization. The data set is classed as cell-based, human. The following applies: A549, 24 h; E5 0.5 and 1.0 µM, colchicine 1.0 µM, etoposide 1.0 µM. (In general: A western blot detects proteins with antibodies after separation by electrophoresis.)
In data set [2] the test system is A549 cells. In words: Wound healing migration assay. The data set is classed as cell-based, human. The following applies: A549, 24 h; E5 0.5, 1.0 and 2.0 µM, etoposide 1.0 µM. The essentials:
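Scratch assay: A549 cells were grown to 85% confluence in 6-well plates, scratched with a pipette tip and washed with PBS. They were then incubated at 37 °C for 24 h with 0.1% DMSO, test compound (0.5, 1.0 or 2.0 µM) or reference agents (1.0 µM). Wounds were imaged at 0 and 24 h, and inhibition of migration was expressed relative to control.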

A further data set concerns A549 xenografts. In words: A549 xenograft tumour model in nude mice. The data set is classed as in vivo, female BALB/c nude mice. The following applies: 2 mg/kg i.p. once every two days, eight times. Put shortly: (§2)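 Female BALB/c nude mice, 5 weeks old, acclimated 1 week, then given 5.0 × 10^6 A549 cells in 0.1 mL serum-free medium subcutaneously into the left axilla. Body weight and caliper tumour size (0.5 × length × width2) were taken every two days; tumours were excised and weighed at the end.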

For data set [3], the system named is non-small cell lung cancer (NSCLC) cell lines. The following applies: at 2 mM; ref Chang and Szabo [2002]; cited from earlier work.
For data set [4], the system named is A549 cells. In words: Cell-cycle analysis. The format is cell-based, human. Particulars: A549, 1.0 µM, 24 h, Figure 4C. Put shortly: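 A549 cells (5.0 × 10^4/well) adhered overnight, then received 0.1% DMSO, test compound (0.1, 0.5 or 1.0 µM) or reference agent (1.0 µM) for 24 h; a time course used 0.5 µM for 12, 24 and 36 h. Cells were fixed in 70% ethanol at 4 °C for 24 h and stained with RNase A plus propidium iodide at 4 °C for 0.5 h in the dark. Flow cytometry gated G0/G1, S and G2/M by DNA content.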

In data set [5] the test system is A549 cells. In words: Mitochondrial membrane potential analysis. The data set is classed as cell-based, human. Particulars: A549, JC-1, 2.0 µM, 12 h; control 4.33%.
The test system of data set [6] is A549 cells. In words: Transwell invasion assay. Particulars: A549, 24 h; better than PPT and etoposide at 1.0 µM. The data set is classed as cell-based, human.
Data set [7] deals with A549 cells. In words: Colony formation assay. The data set is classed as cell-based, human. Particulars: A549, versus control and PPT-treated cells.
In data set [8] the test system is PI3K/Akt pathway in A549 cells. The experiment in a line: Western blot of PI3K/Akt signalling pathway proteins. The format is cell-based, human. The following applies: 24 h. Put shortly: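 A549 cells were treated 24 h with test compound (0.1, 0.5, 1.0 or 2.0 µM), LY294002 (1.0 µM) or a reference agent (1.0 µM). Lysates were heat-denatured in non-reducing sample buffer and quantified by Bradford assay. 20 µg protein ran on 10% SDS-PAGE, transferred to PVDF and probed for PI3K, pPI3K, Akt and pAkt with GAPDH as loading control. Detection was by ECL with densitometry.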

The test system of data set [9] is Bax and Bcl-2 in A549 cells. The experiment in a line: Western blot of apoptosis-related proteins. The format is cell-based, human. Put shortly: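 Immunoblot of A549 lysates: heat-denatured in non-reducing sample buffer, Bradford-quantified, 20 µg protein on 10% SDS-PAGE, transferred to PVDF. Blots were probed for Bax and Bcl-2 with GAPDH as internal control, detected by ECL and quantified by densitometry. Data given as mean ± SD.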

Data set [10] is described as follows: Body weight of xenograft mice. The data set is classed as in vivo, female BALB/c nude mice. The following applies: E5 i.p., A549 xenograft mice, 15 days. Put shortly:
as §2

In the next data set the test system is neuroblastoma cell lines. Particulars: read-out: IC50 in neuroblastoma cell lines; ref Aggarwal et al. [2012]; cited from earlier work.
For data set [11], the system named is non-neuroblastoma cell lines. Particulars: read-out: IC50 in non-neuroblastoma cell lines; ref Aggarwal et al. [2012]; cited from earlier work.

For orientation: IC50 means the concentration at which inhibition is half-maximal.

Turning to `COc1cc([C@@H]2c3cc4c(cc3[C@@H](O[C@@H]3O[C@@H]5CO[C@@H](C)O[C@H]5[C@H](O)[C@H]3O)[C@H]3COC(=O)[C@H]23)OCO4)cc(OC)c1O` [Etoposide, etoposide, reference compound], the concentration for half-maximal inhibition (IC50) with MCF-7 was found to be 10.9 ± 0.39 µM; in the data set on Hela it was 24.7 ± 0.79 µM; with A549, 9.32 ± 0.55 µM; with H446 it was 2.21 ± 0.42 µM; in the data set with BEAS-2B, 67.6 ± 2.25 µM; in the data set with L02, 13.5 ± 1.15 µM. For the same compound, the tubulin depolymerization entry in data set [1] was “did not show such an effect”. The “cell scratch healing (migration)” value with A549 cells [2] is on record as “strong inhibitory effect”. The “tumour growth, E5 and etoposide at the same dose” value in the data set with A549 xenografts is reported as “specific inhibitory effect”.
In the case of `O=C([O-])CCCc1ccccc1.[Na+]` [sodium 4-phenylbutyrate], the “growth of NSCLC cell lines” value in data set [3] is listed as “impeding the growth”.
Consider `COc1cc([C@@H]2c3cc4c(cc3[C@H](OC(=O)CCCc3ccc(NS(=O)(=O)c5cccc(Br)c5)cc3)[C@H]3COC(=O)[C@H]23)OCO4)cc(OC)c1OC` [Compound E5, (5R,5aR,8aR,9R)-8-oxo-9-(3,4,5-trimethoxyphenyl)-5,5a,6,8,8a,9-hexahydrofuro [3′,4′:6,7]naphtho[2,3-d][1,3]dioxol-5-yl4-(4-((3-bromophenyl)sulfonamido)phenyl)butanoate], for which the half-maximal inhibitory concentration (IC50) in the data set with MCF-7 is 2.91 ± 0.55 µM; in the data set with Hela, 51.3 ± 1.42 µM; in the data set on A549 it was 0.35 ± 0.13 µM; in the data set on H446 it was 2.42 ± 0.3 µM; with BEAS-2B, > 100 µM; with L02, > 100 µM. Further, the “cells in G2/M phase” value in the data set with A549 cells [4] was found to be 32.73%. Further, in the data set with A549 cells [4], the “cells in S phase” value was found to be 34.09%. For the same compound, the “cells with low ΔΨm (ratio of cells with low membrane potential)” value in the data set with A549 cells [5] came out at 24.7%. In data set [1], the tubulin depolymerization entry is listed as “significant tubulin depolymerization”. Besides, the “cell scratch healing (migration)” value in the data set on A549 cells [2] was “significantly slowed dose dependent”. Also, the cell invasion result in the data set on A549 cells [6] is on record as “effectively inhibited cell invasion”. The “clone formation rate and clone size” value in the data set with A549 cells [7] was “lower clone formation rate and a smaller clone size”. Further, the “expression of pPI3K and pAkt” value in data set [8] (A549, E5 0.1, 1.0 and 2.0 µM) was “down-regulated dose-dependent”. For the same compound, the Bax expression result in data set [9] is recorded as “increased”. Moreover, in [9], the “expression of the antiapoptotic protein Bcl-2” value is recorded as “significantly decreased”. For the same compound, in the data set on A549 xenografts, the “tumour growth, E5 and etoposide at the same dose” value was “specific inhibitory effect”. Besides, the “body weight of the mice” value in [10] is “no significant changes”.
In the case of `O=c1cc(N2CCOCC2)oc2c(-c3ccccc3)cccc12` [LY294002, reference compound], in data set [8] (A549, 1.0 µM), the “pPI3K/PI3K and pAkt/Akt ratio” value is “notable reduction”.
On to `COc1ccc(S(=O)(=O)Nc2cccnc2Nc2ccc(O)cc2)cc1` [ABT-751], for which the values for the half-maximal inhibitory concentration (IC50) (in the data set with neuroblastoma cell lines; in [11]) were ~1.5 µM and ~3.4 µM, respectively.

These data come from article PMC10896134 (Pharmaceutical Biology, 2024).
